One may read the MIC as the lowest concentration found to suppress growth.

What all share (format): functional
For test [1], the system named is Candida albicans. As to the kind of experiment: Minimum inhibitory concentration for prevention of visible growth of Candida albicans. The essentials: (§1)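 Agar dilution: organisms deposited onto antibiotic-containing agar plates with a Steers-type replicator. MIC taken as the lowest concentration preventing visible growth, given as the mean of duplicate determinations.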

The target of test [2] is Beta-lactamase (Staphylococcus aureus) (UniProt P00807). As to the kind of experiment: Minimum protective concentration against beta-lactamase in Staphylococcus aureus (95 strain). The essentials:
(§2)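 MPC is the lowest β-lactam concentration that protects the indicator from hydrolysis within 40 min under standard conditions. Compound stability was checked without enzyme in phosphate buffer pH 6.5 at 37 °C.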

For test [3], the system named is Staphylococcus aureus. As to the kind of experiment: Minimum inhibitory concentration for prevention of visible growth of Staphylococcus aureus (95 strain). The essentials:
as §1

Test [4] relates to Pseudomonas aeruginosa. As to the kind of experiment: Minimum inhibitory concentration for prevention of visible growth of Pseudomonas aeruginosa (1101-75 strain). The essentials:
as §1

The test system of test [5] is Staphylococcus aureus. Nature of the test: Minimum inhibitory concentration for prevention of visible growth of Staphylococcus aureus (FDA 209P strain). The essentials:
as §1

The target in test [6] is Beta-lactamase (Pseudomonas aeruginosa (strain ATCC 15692 / PAO1 / 1C / PRS 101 / LMG12228)) (UniProt P24735). Nature of the test: Minimum protective concentration against beta-lactamase Pseudomonas aeruginosa (18S-H strain). The essentials: as §2
Chain of Beta-lactamase (Pseudomonas aeruginosa (strain ATCC 15692 / PAO1 / 1C / PRS 101 / LMG12228)) (P24735 27-397 limits assumed): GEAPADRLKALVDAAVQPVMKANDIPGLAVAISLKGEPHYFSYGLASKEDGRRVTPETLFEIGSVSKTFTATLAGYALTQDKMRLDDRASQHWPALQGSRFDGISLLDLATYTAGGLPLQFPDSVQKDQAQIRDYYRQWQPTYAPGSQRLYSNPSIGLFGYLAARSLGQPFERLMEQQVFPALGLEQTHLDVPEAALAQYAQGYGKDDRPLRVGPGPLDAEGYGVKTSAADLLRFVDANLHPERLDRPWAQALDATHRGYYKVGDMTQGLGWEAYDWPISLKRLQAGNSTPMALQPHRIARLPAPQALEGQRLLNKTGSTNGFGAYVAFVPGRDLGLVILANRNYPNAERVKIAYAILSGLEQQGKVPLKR
In test [7] the test system is Pseudomonas aeruginosa. As to the kind of experiment: Minimum inhibitory concentration for prevention of visible growth of Pseudomonas aeruginosa (18S-H strain). The gist of the method:
as §1

Values after ≈ are worked out from the molar mass of the structure shown.

Chain of Beta-lactamase (Staphylococcus aureus) (P00807 whole entry): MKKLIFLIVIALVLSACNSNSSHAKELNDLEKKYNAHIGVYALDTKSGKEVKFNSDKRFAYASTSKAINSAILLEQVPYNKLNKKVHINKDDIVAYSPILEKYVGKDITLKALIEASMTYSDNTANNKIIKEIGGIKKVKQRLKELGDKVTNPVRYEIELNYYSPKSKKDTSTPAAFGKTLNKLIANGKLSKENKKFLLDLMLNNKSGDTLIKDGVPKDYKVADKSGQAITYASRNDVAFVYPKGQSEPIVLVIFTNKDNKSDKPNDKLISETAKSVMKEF

On to `CC(=O)OCC1=C(C(=O)O)N2C(=O)[C@@H](NC(=O)c3cccc(C(=O)c4cc(Cl)cc(C(=O)c5ccccc5O)c4O)c3O)[C@H]2SC1`, for which the MIC in test [1] amounted to 14.2 µg/mL (≈ 21.3 µM); in test [3], 0.45 µg/mL (≈ 0.675 µM); in test [4], 0.79 µg/mL (≈ 1.18 µM); in test [5], 0.78 µg/mL (≈ 1.17 µM); in test [7], 0.38 µg/mL (≈ 0.57 µM). Also, the MPC in test [2] amounted to 88.7 µg/mL; in test [6], 93.5 µg/mL.

For `CNC(=O)c1cccc(C(=O)c2cc(Cl)cc(C(=O)c3ccccc3O)c2O)c1O`, the minimal inhibitory concentration (MIC) in test [1] was 120 µg/mL (≈ 281 µM); in test [3] it was 17.8 µg/mL (≈ 41.7 µM); in test [4], 6.03 µg/mL (≈ 14.2 µM); in test [5], 18.1 µg/mL (≈ 42.6 µM); in test [7] it was 8.32 µg/mL (≈ 19.5 µM).

Take `COC(=O)c1cccc(Cc2cc(Cl)cc(Cc3ccccc3O)c2O)c1O`: the MIC in test [1] is 117 µg/mL (≈ 294 µM); in test [3], 4.65 µg/mL (≈ 11.7 µM); in test [4], 1.25 µg/mL (≈ 3.13 µM); in test [5] it was 2.98 µg/mL (≈ 7.47 µM); in test [7] it was 1.56 µg/mL (≈ 3.91 µM).

In the case of `CC(=O)OCC1=C(C(=O)O)N2C(=O)[C@@H](NC(=O)c3cccc(Cc4cc(Cl)cc(Cc5ccccc5O)c4O)c3O)[C@H]2SC1`, the minimal inhibitory concentration (MIC) in test [1] is 28.3 µg/mL (≈ 44.3 µM); in test [3] it was 0.28 µg/mL (≈ 0.438 µM); in test [4], 0.28 µg/mL (≈ 0.438 µM); in test [5] it was 0.35 µg/mL (≈ 0.548 µM); in test [7], 0.45 µg/mL (≈ 0.704 µM). Moreover, the MPC is 95.2 µg/mL in test [2] and 99.8 µg/mL in test [6].

Consider `COC(=O)c1cccc(C(=O)c2cc(Cl)cc(C(=O)c3ccccc3O)c2O)c1O`, for which the MIC came out at 125 µg/mL (≈ 294 µM) in test [1]; 15.3 µg/mL (≈ 35.9 µM) in test [3]; 5.78 µg/mL (≈ 13.5 µM) in test [4]; 14.7 µg/mL (≈ 34.4 µM) in test [5]; 4.3 µg/mL (≈ 10.1 µM) in test [7].

As to `O=C(O)c1cccc(C(=O)c2cc(Cl)cc(C(=O)c3ccccc3O)c2O)c1O`, the minimum inhibitory concentration (MIC) in test [1] is 3.7 µg/mL (≈ 8.96 µM); in test [3], 0.98 µg/mL (≈ 2.37 µM); in test [4], 0.17 µg/mL (≈ 0.412 µM); in test [5], 3.67 µg/mL (≈ 8.89 µM); in test [7], 0.26 µg/mL (≈ 0.63 µM).

Turning to `O=C(COc1ccccc1)N[C@@H]1C(=O)N2C(C(=O)O)=C(COC(=O)c3cccc(C(=O)c4cc(Cl)cc(C(=O)c5ccccc5O)c4O)c3O)CS[C@H]12`, the MIC in test [1] was determined as 6.47 µg/mL (≈ 8.52 µM); in test [3] it was 2.1 µg/mL (≈ 2.77 µM); in test [4] it was 1.37 µg/mL (≈ 1.8 µM); in test [5], 0.9 µg/mL (≈ 1.19 µM); in test [7], 3.13 µg/mL (≈ 4.12 µM). Besides, the results for the MPC in test [2] and in test [6] were 4.81 µg/mL and 5.98 µg/mL, respectively.

Regarding `CNC(=O)c1cccc(Cc2cc(Cl)cc(Cc3ccccc3O)c2O)c1O`, the MIC was 114 µg/mL (≈ 287 µM) in test [1]; 6.63 µg/mL (≈ 16.7 µM) in test [3]; 3.28 µg/mL (≈ 8.24 µM) in test [4]; 7.35 µg/mL (≈ 18.5 µM) in test [5]; 4.7 µg/mL (≈ 11.8 µM) in test [7].

Consider `Oc1ccccc1Cc1cc(Cl)cc(Cc2ccccc2O)c1O`, for which the minimum inhibitory concentration (MIC) in test [1] is 2.06 µg/mL (≈ 6.04 µM); in test [3] it was 0.58 µg/mL (≈ 1.7 µM); in test [4], 0.07 µg/mL (≈ 0.205 µM); in test [5] it was 1.2 µg/mL (≈ 3.52 µM); in test [7], 0.18 µg/mL (≈ 0.528 µM).

Turning to `CO/N=C(\C(=O)N[C@@H]1C(=O)N2C(C(=O)O)=C(COC(C)=O)CS[C@H]12)c1csc(N)n1` [CEFOTAXIME], the MIC is above 145 µg/mL in test [1]; 40.6 µg/mL (≈ 89.1 µM) in test [3]; 69.9 µg/mL (≈ 153 µM) in test [4]; 1.7 µg/mL (≈ 3.73 µM) in test [5]; 135 µg/mL (≈ 296 µM) in test [7]. The values for the MPC in test [2] and in test [6] were 2.72 µg/mL and 1.03 µg/mL, respectively.

Turning to `O=C(O)c1cccc(C(=O)c2cc(Cl)cc(C(=O)c3cccc(C(=O)O)c3O)c2O)c1O`, the minimum inhibitory concentration (MIC) in test [1] is 19.1 µg/mL (≈ 41.9 µM); in test [3], 22.2 µg/mL (≈ 48.6 µM); in test [4] it was 2.54 µg/mL (≈ 5.56 µM); in test [5], 18.2 µg/mL (≈ 40 µM); in test [7] it was 3.06 µg/mL (≈ 6.7 µM).

Take `Oc1ccccc1Cc1cccc(Cc2ccccc2O)c1O`: the minimum inhibitory concentration (MIC) in test [1], in test [3], in test [4], in test [5] and in test [7] was above 145 µg/mL each time.

For `CC(=O)Oc1ccc(Br)cc1Cc1cc(Cl)cc(Cc2cc(Br)ccc2OC(C)=O)c1OC(C)=O`, the MIC in test [1], in test [3], in test [4], in test [5] and in test [7] was above 145 µg/mL throughout.

Turning to `CC(=O)OCC1=C(C(=O)O)N2C(=O)[C@@H](NC(=O)COc3ccccc3)[C@H]2SC1`, the minimal inhibitory concentration (MIC) in test [1] was above 145 µg/mL; in test [3], above 145 µg/mL; in test [4], above 145 µg/mL; in test [5], 0.7 µg/mL (≈ 1.72 µM); in test [7] it was above 145 µg/mL. The MPC was 1.35 µg/mL in test [2] and 0.97 µg/mL in test [6].

Take `O=C(O)c1cccc(Cc2cc(Cl)cc(Cc3ccccc3O)c2O)c1O`: the MIC in test [1] was 1.43 µg/mL (≈ 3.72 µM); in test [3], 0.43 µg/mL (≈ 1.12 µM); in test [4], 0.02 µg/mL (≈ 0.052 µM); in test [5], 0.86 µg/mL (≈ 2.23 µM); in test [7] it was 0.1 µg/mL (≈ 0.26 µM).

Regarding `O=C(COc1ccccc1)N[C@@H]1C(=O)N2C(C(=O)O)=C(COC(=O)c3cccc(Cc4cc(Cl)cc(Cc5ccccc5O)c4O)c3O)CS[C@H]12`, the MIC in test [1] is 5.86 µg/mL (≈ 8.01 µM); in test [3], 1.2 µg/mL (≈ 1.64 µM); in test [4], 0.98 µg/mL (≈ 1.34 µM); in test [5], 0.41 µg/mL (≈ 0.561 µM); in test [7] it was 1.24 µg/mL (≈ 1.7 µM). For the same molecule, the MPC in test [2] came out at 7.08 µg/mL; in test [6] it was 6.74 µg/mL.

On to `Oc1ccc(Br)cc1Cc1cc(Cl)cc(Cc2cc(Br)ccc2O)c1O`, for which the MIC was found to be 115 µg/mL (≈ 231 µM) in test [1]; 49 µg/mL (≈ 98.2 µM) in test [3]; 39.4 µg/mL (≈ 79 µM) in test [4]; 45 µg/mL (≈ 90.3 µM) in test [5]; 36.7 µg/mL (≈ 73.6 µM) in test [7].

On to `O=C(O)[C@H]1/C(=C/CO)O[C@@H]2CC(=O)N21`, for which the results for the MPC in test [2] and in test [6] were 0.38 µg/mL and 3 µg/mL, respectively.

For `O=C(O)c1cccc(Cc2cc(Cl)cc(Cc3cccc(C(=O)O)c3O)c2O)c1O`, the minimal inhibitory concentration (MIC) in test [1] stood at 16.5 µg/mL (≈ 38.5 µM); in test [3], 4.15 µg/mL (≈ 9.68 µM); in test [4] it was 0.86 µg/mL (≈ 2.01 µM); in test [5], 3.25 µg/mL (≈ 7.58 µM); in test [7], 1.32 µg/mL (≈ 3.08 µM).

As to `CC(=O)Oc1ccccc1Cc1cc(Cl)cc(Cc2ccccc2OC(C)=O)c1OC(C)=O`, the MIC in test [1], in test [3], in test [4], in test [5] and in test [7] was above 145 µg/mL each time.

(Values after ChEMBL document CHEMBL1130378, “Cephalosporin 3'-phloroglucide esters and 7-(phloroglucidamido) cephalosporins as novel antibacterial agents” (1997).)
